Legend:
Mus musculus [1] = assay: Inhibition of hind limb tonus was tested by maximal electroshock test (MES) in mouse after 1 hr of peroral administration of compound; type: functional; conditions: Hindlimb, po
How it was run: (§1)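 Male BKW mice (LACA origin), 18-22 g, dosed ip or po with compound dissolved or suspended in 2% Tween 80 in distilled water. Readout was block of hind limb tonic seizure. ED50 was derived by probit analysis using the computerized Bliss method.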

Rattus norvegicus [2] = species: Rattus norvegicus; assay: Plasma concentration was determined in rat maximal electroshock test; type: functional, organism-based
How it was run: (§2)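 Groups of six rats received compound suspended in 2% Tween 80/water (0.5 mL/100 g) ip or po. Blood was drawn by cardiac puncture into heparin at various times. Plasma was extracted and assayed by HPLC-UV on an ODS column with 1% acetic acid/methanol/0.1% aqueous ammonium acetate (45:55).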

Rattus norvegicus [3] = assay: Inhibition of hind limb tonus was tested by maximal metrazole seizure test after 1 hr of peroral administration of compound; type: functional; conditions: Hindlimb, po
[4] = Effect of compound on mouse motor performance was tested by rotarod test after 1 hr of peroral administration; type: ADME, organism-based; conditions: in vivo, po
How it was run: (§3)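 Male BKW mice, 18-22 g, were pre-trained on a rotorod turning at 16 rpm (3 cm drum). They were dosed ip or po in 2% Tween 80/water and tested at timed intervals. TD50, the dose at which 50% fell off the rod, was derived by probit analysis.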

Rattus norvegicus [5] = assay: Inhibition of hind limb tonus was tested by maximal electroshock test (MES) in rat after 1 hr of peroral administration; type: functional; conditions: Hindlimb, po
Rattus norvegicus [6] = species: Rattus norvegicus; assay: Plasma concentration in rat rotarod test.; type: functional, organism-based; how it was run: as §2
[7] = Effect of compound on mouse motor performance was studied by performing a rotarod test in mouse dosing intraperitoneally at time of peak effect.; type: ADME, organism-based; conditions: in vivo, ip; how it was run: as §3
[8] = Protective index (rat) was from the ratio of plasma concentration at which side effects occur by plasma concentration at which anticonvulsant activity occur.; type: functional
How it was run: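 Rat plasma drug concentration at rotorod impairment was divided by the plasma concentration at MES anticonvulsant activity. Both were measured by HPLC-UV in plasma from dosed rats.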

Mus musculus [9] = assay: Inhibition of hind limb tonus was tested by maximal metrazole seizure (MMS) test in mouse after 1 hr of peroral administration; type: functional; conditions: Hindlimb, po
How it was run: (§4)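 Male BKW mice, 18-22 g, dosed orally with compound in 2% Tween 80/water. Metrazol 120 mg/kg ip was given 1 h after dosing. ED50 for block of hind limb tonic seizure was derived by Bliss probit analysis.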

Rattus norvegicus [10] = assay: Inhibition of hind limb tonus was tested at time of peak effect by maximal electroshock test (MES) on intraperitoneal administration of compound in rats; type: functional; conditions: Hindlimb, ip
Rattus norvegicus [11] = assay: Inhibition of hind limb tonus was tested by maximal metrazole seizure test after 4 hr of peroral administration; type: functional; conditions: Hindlimb, po
Rattus norvegicus [12] = assay: Inhibition of hind limb tonus was tested by maximal electroshock test (MES) in rat after 4 hr of peroral administration; type: functional; conditions: Hindlimb, po
Mus musculus [13] = assay: Inhibition of hind limb tonus was tested at time of peak effect by maximal electroshock test (MES) in mouse on intraperitoneal administration of compound; type: functional; conditions: Hindlimb, ip; how it was run: as §1
[14] = Neurotoxicity by a rotarod test in mouse after 1 hr of administration; type: toxicity, organism-based; conditions: in vivo; how it was run: as §3
Mus musculus [15] = assay: Anticonvulsant activity tested by maximal electroshock test (MES) in mouse after 1 hr of administration; type: functional; how it was run: as §1
Rattus norvegicus [16] = assay: Maximum percent fall in mean arterial blood pressure was evaluated by injecting 100 mg/kg perorally in DOCA hypertensive rats; type: functional; conditions: route oral
Mus musculus [17] = assay: Anticonvulsant activity tested by maximal metrazole seizure (MMS) test in mouse after 1 hr of administration; type: functional; how it was run: as §4
Mus musculus [18] = assay: Anticonvulsant activity was assessed by performing maximal electroshock test (MES) 1 hr after dosing, in mouse.; type: functional; how it was run: as §1
[19] = Neurotoxicity by performing a rotarod test in mouse after 1 hr of administration; type: toxicity, organism-based; conditions: in vivo; how it was run: as §3
[20] = Neurotoxicity by performing a rotarod in mouse after 1 hr of administration; type: toxicity, organism-based; conditions: in vivo; how it was run: as §3
Mus musculus [21] = assay: Inhibition of hind limb tonus was tested by performing a maximal metrazole seizure (MMS) test in mouse after 1 hr of peroral administration of compound; conditions: Hindlimb, po
Rattus norvegicus [22] = assay: Inhibition of hind limb tonus was tested by maximal metrazole seizure test after 1 hr of peroral administration in rats; type: functional; conditions: Hindlimb, po
How it was run: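 Rats were dosed orally, then given metrazol (leptazol) 80 mg/kg iv 1 h later, following the Desmedt method. The endpoint was hind limb tonic seizure, with ED50 by probit analysis.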

Mus musculus [23] = assay: Inhibition of hind limb tonus was tested at time of peak effect by maximal metrazole seizure (MMS) test administered intraperitoneally in mouse; type: organism-based; conditions: Hindlimb, ip
How it was run: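 Male BKW mice (18-22 g) received compound intraperitoneally in 2% aqueous Tween 80 and were challenged with metrazol 120 mg/kg ip at the time of peak effect. ED50 for block of hind limb tonic seizure in 50% of mice was obtained by probit analysis.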

Rattus norvegicus [24] = assay: Inhibition of hind limb tonus was tested by maximal electroshock test (MES) in rat 1 hr after peroral dosing; type: functional; conditions: Hindlimb, po
Rattus norvegicus [25] = assay: Inhibition of hind limb tonus was tested by maximal metrazole seizure test after 4 hr of peroral administration in rats; type: functional; conditions: Hindlimb, po
How it was run: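 Rats received the anticonvulsant orally, then metrazol (leptazol) 80 mg/kg iv, following Desmedt et al. The endpoint was block of the hind limb tonic seizure. ED50 was the dose protecting 50% of animals, by probit analysis (Bliss computerized method), with limits.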

CN(N)c1nnc(-c2ccccc2-c2ccccc2)s1
ED50 (Mus musculus [1]): 18 mg/kg
Concentration (Rattus norvegicus [2]): 11.1 µg/mL
ED50 (Rattus norvegicus [3]): 13 mg/kg
TD50 at 1 h [4]: > 1000 mg/kg
ED50 (Rattus norvegicus [5]): 16 mg/kg
Concentration (Rattus norvegicus [6]): 57 µg/mL
TD50 [7]: 93 mg/kg
PI [8]: 5.14
ED50 (Mus musculus [9]): 27 mg/kg
ED50 (Rattus norvegicus [10]): 6 mg/kg
ED50 (Rattus norvegicus [11]): 13 mg/kg
ED50 (Rattus norvegicus [12]): 11 mg/kg
ED50 (Mus musculus [13]): 17 mg/kg

CCCCCCOc1ccccc1-c1nnc(NN)s1.Cl
TD50 at 1 h [14]: > 150 mg/kg
ED50 (Mus musculus [15]): 20 mg/kg
Decrease in blood pressure (Rattus norvegicus [16]): 10%
ED50 (Mus musculus [17]): 33 mg/kg

CN(C)N(C)c1nnc(-c2ccccc2-c2ccccc2)s1.Cl
ED50 (Mus musculus [18]): 63 mg/kg
ED50 (Mus musculus [17]): 73 mg/kg
TD50 at 1 h [19]: > 800 mg/kg

COCN(N)c1nnc(-c2ccccc2Cl)s1
ED50 (Mus musculus [15]): 50 mg/kg
TD50 at 1 h [20]: 80 mg/kg
ED50 (Mus musculus [17]): 60 mg/kg

O=C1NC(=O)C(c2ccccc2)(c2ccccc2)N1 [PHENYTOIN]
ED50 (Mus musculus [1]): 8 mg/kg
ED50 (Mus musculus [21]): 8 mg/kg
ED50 (Rattus norvegicus [22]): 12 mg/kg
ED50 (Mus musculus [23]): 12 mg/kg
PI [8]: 5.17
ED50 (Rattus norvegicus [24]): 14 mg/kg
ED50 (Rattus norvegicus [25]): 20 mg/kg
ED50 (Rattus norvegicus [10]): 14 mg/kg
ED50 (Rattus norvegicus [12]): 26 mg/kg
ED50 (Mus musculus [13]): 8 mg/kg

— ChEMBL document CHEMBL1123516, “Substituted 1,3,4-thiadiazoles with anticonvulsant activity. 1. Hydrazines” (J Med Chem, 1986)
